Measured values as given in ChEMBL document CHEMBL1139437, “Design, synthesis, and preliminary pharmacological evaluation of 4-aminopiperidine derivatives as N-type calcium channel blockers active on pain and neuropathic pain” (J Med Chem, 2004).

Experiments:
[1] = test system: Rattus norvegicus; assay: Antihyperalgesic activity was evaluated in rat (sn) paw pressure test after 45 min at a dose of 40 ug intracerebroventricularly
[2] = test system: Rattus norvegicus; assay: Antihyperalgesic activity was evaluated in rat (dx) paw pressure test after 45 min at a dose of 40 ug intracerebroventricularly
[3] = test system: Mus musculus; assay: Analgesic activity was evaluated in mouse hotplate test; expressed as licking latency after 30 min of treatment at a dose of 40 ug intracerebroventricularly; assay type: functional
Method in brief: (§1)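 Male Swiss albino mice (23-30 g); icv injection of 5 μL (saline or H2O/DMSO 2:1) under brief anaesthesia. Paw-licking latency (s) on hot plate read before injection and every 15 min up to 60 min. Mice with pretest latency below 12 or over 18 s excluded; cutoff 45 s. Statistics against saline- or vehicle-treated controls.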

[4] = test system: Mus musculus; assay: Analgesic activity was evaluated in mouse hotplate test; expressed as licking latency after 45 min of treatment at a dose of 40 ug intracerebroventricularly; assay type: functional
Method in brief: as §1

[5] = test system: Rattus norvegicus; assay: Antihyperalgesic activity was evaluated in rat (dx) paw pressure test after 60 min at a dose of 40 ug intracerebroventricularly
[6] = target: Voltage-dependent N-type calcium channel subunit alpha-1B (Rattus norvegicus) (UniProt Q02294); assay: In vitro antagonism of N-type calcium channels expressed in PC12 cells was determined as the increase in intracellular calcium influx
[7] = test system: Rattus norvegicus; assay: Antihyperalgesic activity was evaluated in rat (dx) paw pressure test after 30 min at a dose of 40 ug intracerebroventricularly
[8] = test system: Rattus norvegicus; assay: Antihyperalgesic activity was evaluated in rat (sn) paw pressure test after 30 min at a dose of 40 ug intracerebroventricularly
[9] = test system: Mus musculus; assay: Analgesic activity was evaluated in mouse hotplate test; expressed as licking latency after 15 min of treatment at a dose of 40 ug intracerebroventricularly; assay type: functional
Method in brief: as §1

[10] = organism: Mus musculus; assay: Percentage analgesic efficacy when compared to morphine; assay type: functional; parameters: concentration or dose not given beside the values
Method in brief: (§2)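 Male Swiss albino mice, hot-plate test, paw-licking latency; pretest 12–18 s required, cutoff 45 s. Icv injection of 5 μL under brief anaesthesia, in saline or H2O/DMSO 2:1, at maximal soluble dose. Latency read before and every 15 min after dosing. Efficacy = (peak latency − pretest) as % of the same value for morphine 10 μg/mouse icv; non-significant effects scored 0.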

[11] = test system: Rattus norvegicus; assay: Antihyperalgesic activity was evaluated in rat (sn) paw pressure test after 60 min at a dose of 40 ug intracerebroventricularly
[12] = test system: Mus musculus; assay: (§3) Analgesic activity was evaluated in mouse hotplate test; expressed as licking latency after 30 min of treatment at a dose of 10 ug intracerebroventricularly; assay type: functional
Method in brief: as §1

[13] = test system: Mus musculus; assay: Percentage analgesic efficacy when compared to morphine at 50 ug intracerebroventricularly; assay type: functional
Method in brief: as §2

[14] = test system: Mus musculus; assay: (§4) Analgesic activity was evaluated in mouse hotplate test; expressed as licking latency after 45 min of treatment at a dose of 10 ug intracerebroventricularly; assay type: functional
Method in brief: as §1

[15] = test system: Rattus norvegicus; assay: Antihyperalgesic activity was evaluated in rat (sn) paw pressure test after 60 min at a dose of 50 ug intracerebroventricularly
[16] = test system: Mus musculus; assay: Analgesic activity was evaluated in mouse hotplate test; expressed as licking latency after 45 min of treatment at a dose of 25 ug intracerebroventricularly; assay type: functional
Method in brief: as §1

[17] = test system: Mus musculus; assay: Analgesic activity was evaluated in mouse hotplate test; expressed as licking latency after 45 min of treatment at a dose of 50 ug intracerebroventricularly; assay type: functional
Method in brief: as §1

[18] = test system: Mus musculus; assay: Analgesic activity was evaluated in mouse hotplate test; expressed as licking latency after 30 min of treatment at a dose of 25 ug intracerebroventricularly; assay type: functional
Method in brief: as §1

[19] = test system: Rattus norvegicus; assay: Antihyperalgesic activity was evaluated in rat (sn) paw pressure test after 45 min at a dose of 50 ug intracerebroventricularly
[20] = test system: Mus musculus; assay: (§5) Analgesic activity was evaluated in mouse hotplate test; expressed as licking latency after 15 min of treatment at a dose of 10 ug intracerebroventricularly; assay type: functional
Method in brief: as §1

[21] = test system: Rattus norvegicus; assay: Antihyperalgesic activity was evaluated in rat (dx) paw pressure test after 30 min at a dose of 50 ug intracerebroventricularly
[22] = test system: Mus musculus; assay: Analgesic activity was evaluated in mouse hotplate test; expressed as licking latency after 15 min of treatment at a dose of 25 ug intracerebroventricularly; assay type: functional
Method in brief: as §1

[23] = test system: Mus musculus; assay: Analgesic activity was evaluated in mouse hotplate test; expressed as licking latency after 30 min of treatment at a dose of 50 ug intracerebroventricularly; assay type: functional
Method in brief: as §1

[24] = test system: Rattus norvegicus; assay: Antihyperalgesic activity was evaluated in rat (dx) paw pressure test after 45 min at a dose of 50 ug intracerebroventricularly
[25] = test system: Mus musculus; assay: Analgesic activity was evaluated in mouse hotplate test; expressed as licking latency before treatment at a dose of 10 ug intracerebroventricularly; assay type: functional
Method in brief: as §1

[26] = test system: Mus musculus; assay: Analgesic activity was evaluated in mouse hotplate test; expressed as licking latency after 15 min of treatment at a dose of 50 ug intracerebroventricularly; assay type: functional
Method in brief: as §1

[27] = test system: Mus musculus; assay: Analgesic activity was evaluated in mouse hotplate test; expressed as licking latency before treatment at a dose of 25 ug intracerebroventricularly; assay type: functional
Method in brief: as §1

[28] = test system: Rattus norvegicus; assay: Antihyperalgesic activity was evaluated in rat (sn) paw pressure test after 30 min at a dose of 50 ug intracerebroventricularly
[29] = test system: Rattus norvegicus; assay: Antihyperalgesic activity was evaluated in rat (dx) paw pressure test after 60 min at a dose of 50 ug intracerebroventricularly
[30] = test system: Mus musculus; assay: Percentage analgesic efficacy when compared to morphine at 10 ug intracerebroventricularly; assay type: functional
Method in brief: as §2

[31] = target: Voltage-dependent N-type calcium channel subunit alpha-1B (Rattus norvegicus) (UniProt Q02294); assay: In vitro antagonism of N-type calcium channels expressed in PC12 cells was determined as the increase in intracellular calcium influx in the presence of 10 uM nifedipine
[32] = test system: Mus musculus; assay: as §4; assay type: functional; remark: listed apart in the source
Method in brief: (§6)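 Male Swiss albino mice (23-30 g); icv injection under brief anaesthesia, 5 μL into the lateral ventricle, in saline or H2O/DMSO (2:1). Hot plate: latency to licking of fore or hind paws timed with a stopwatch before injection and every 15 min up to 60 min. Pretest scores below 12 or over 18 s rejected; cutoff 45 s.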

[33] = test system: Mus musculus; assay: as §3; assay type: functional; remark: listed apart in the source
Method in brief: as §6

[34] = test system: Mus musculus; assay: as §5; assay type: functional; remark: listed apart in the source
Method in brief: as §6

Voltage-dependent N-type calcium channel subunit alpha-1B (Rattus norvegicus), sequence (Q02294 whole entry, looked up): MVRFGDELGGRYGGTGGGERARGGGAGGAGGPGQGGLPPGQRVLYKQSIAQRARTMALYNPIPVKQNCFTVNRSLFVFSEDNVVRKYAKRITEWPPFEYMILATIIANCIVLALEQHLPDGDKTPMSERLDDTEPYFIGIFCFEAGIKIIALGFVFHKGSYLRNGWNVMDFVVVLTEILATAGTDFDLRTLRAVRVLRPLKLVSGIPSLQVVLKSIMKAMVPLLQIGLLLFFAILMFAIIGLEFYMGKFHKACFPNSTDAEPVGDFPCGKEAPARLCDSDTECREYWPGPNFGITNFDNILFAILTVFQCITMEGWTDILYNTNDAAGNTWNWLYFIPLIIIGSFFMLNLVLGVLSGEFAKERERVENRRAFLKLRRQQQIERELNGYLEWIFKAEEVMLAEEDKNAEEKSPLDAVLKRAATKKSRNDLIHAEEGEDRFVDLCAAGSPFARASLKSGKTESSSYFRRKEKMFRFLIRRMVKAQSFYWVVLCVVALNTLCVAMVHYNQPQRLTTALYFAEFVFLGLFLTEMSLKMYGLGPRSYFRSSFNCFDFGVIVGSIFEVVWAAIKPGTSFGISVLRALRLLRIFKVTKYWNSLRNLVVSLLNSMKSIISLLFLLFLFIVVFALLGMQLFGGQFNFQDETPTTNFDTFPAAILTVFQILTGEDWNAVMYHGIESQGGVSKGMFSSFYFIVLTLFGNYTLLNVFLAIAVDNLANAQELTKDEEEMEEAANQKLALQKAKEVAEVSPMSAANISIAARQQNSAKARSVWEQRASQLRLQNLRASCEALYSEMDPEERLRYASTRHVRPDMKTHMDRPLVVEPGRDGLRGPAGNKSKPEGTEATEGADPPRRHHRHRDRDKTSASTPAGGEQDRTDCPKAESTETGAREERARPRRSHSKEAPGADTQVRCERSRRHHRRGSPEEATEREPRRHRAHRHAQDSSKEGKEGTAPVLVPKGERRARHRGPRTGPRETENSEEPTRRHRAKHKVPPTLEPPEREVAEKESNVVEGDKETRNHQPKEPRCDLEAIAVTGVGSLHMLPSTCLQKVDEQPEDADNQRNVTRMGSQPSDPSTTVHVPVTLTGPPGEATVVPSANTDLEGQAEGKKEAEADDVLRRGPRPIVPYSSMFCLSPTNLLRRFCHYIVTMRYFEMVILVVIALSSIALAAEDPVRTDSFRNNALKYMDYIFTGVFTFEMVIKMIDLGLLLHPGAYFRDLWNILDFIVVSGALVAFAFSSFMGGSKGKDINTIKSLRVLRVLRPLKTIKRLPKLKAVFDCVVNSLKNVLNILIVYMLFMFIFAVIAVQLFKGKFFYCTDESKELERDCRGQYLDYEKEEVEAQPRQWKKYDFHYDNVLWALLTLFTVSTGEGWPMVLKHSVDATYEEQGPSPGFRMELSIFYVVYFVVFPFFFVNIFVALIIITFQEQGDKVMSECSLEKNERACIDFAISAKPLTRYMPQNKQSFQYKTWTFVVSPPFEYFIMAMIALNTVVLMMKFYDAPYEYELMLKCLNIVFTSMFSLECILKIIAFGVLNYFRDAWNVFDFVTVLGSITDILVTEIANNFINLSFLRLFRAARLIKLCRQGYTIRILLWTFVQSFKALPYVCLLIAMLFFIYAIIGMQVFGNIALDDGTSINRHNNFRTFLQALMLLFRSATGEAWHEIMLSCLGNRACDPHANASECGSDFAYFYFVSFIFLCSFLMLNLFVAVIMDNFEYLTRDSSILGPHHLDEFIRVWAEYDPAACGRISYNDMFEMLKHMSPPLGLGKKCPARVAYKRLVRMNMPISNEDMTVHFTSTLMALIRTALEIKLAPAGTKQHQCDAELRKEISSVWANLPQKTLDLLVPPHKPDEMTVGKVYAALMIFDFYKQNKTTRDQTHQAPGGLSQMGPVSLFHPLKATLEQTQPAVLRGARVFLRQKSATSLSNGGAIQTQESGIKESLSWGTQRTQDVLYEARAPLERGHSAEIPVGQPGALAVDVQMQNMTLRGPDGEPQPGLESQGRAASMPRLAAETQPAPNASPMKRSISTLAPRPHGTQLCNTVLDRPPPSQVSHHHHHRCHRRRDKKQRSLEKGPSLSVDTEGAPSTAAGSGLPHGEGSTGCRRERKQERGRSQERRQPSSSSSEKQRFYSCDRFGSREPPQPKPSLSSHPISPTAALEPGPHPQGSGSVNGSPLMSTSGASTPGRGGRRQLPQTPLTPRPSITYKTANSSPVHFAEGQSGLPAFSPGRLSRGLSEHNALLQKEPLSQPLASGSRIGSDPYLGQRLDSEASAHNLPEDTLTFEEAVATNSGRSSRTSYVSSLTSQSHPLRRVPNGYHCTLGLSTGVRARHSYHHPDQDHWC

Which results are given for `CNC(CC(C)C)C(=O)NC1CCN(C(=O)CCC(c2ccc(F)cc2)c2ccc(F)cc2)CC1.Cl` (centres undefined)?
Activity [1]: 61.3 g; Activity [2]: 33.4 g; Latency [3]: 20.7 s; Latency [4]: 15.5 s; Activity [5]: 30.1 g; IC50 [6]: 3000 nM; Activity [7]: 28.1 g; Activity [8]: 55.7 g; Latency [9]: 21.5 s; Efficacy [10]: 56%; Activity [11]: 66.4 g

With `Cl.NC1CCN(C(=O)CCC(c2ccc(F)cc2)c2ccc(F)cc2)CC1` as the compound, how does the Activity [12] read?
The Activity was 16.1 s.

What about the Efficacy [13] of the same compound?
Its Efficacy is 147%.

And the Activity [14]?
Its Activity is 16.4 s.

What about the Activity [15] of the same compound?
The Activity was 54.7 g.

And the Activity [16]?
Its Activity is 20.5 s.

And the Activity [17]?
The Activity was 29.5 s.

What about the Activity [18] of the same compound?
The Activity was 23.9 s.

And the Activity [19]?
The Activity was 55.6 g.

And the Activity [20]?
Its Activity is 15.7 s.

What about the Activity [21] of the same compound?
The Activity was 55.1 g.

And the Activity [22]?
Its Activity is 24.6 s.

And the Activity [23]?
Its Activity is 31.7 s.

What about the Activity [24] of the same compound?
Its Activity is 54.8 g.

And the Activity [25]?
The Activity was 14.3 s.

And the Activity [26]?
Its Activity is 34.1 s.

What about the Activity [27] of the same compound?
The Activity was 13.9 s.

What about the Activity [28] of the same compound?
Its Activity is 62.3 g.

And the Activity [29]?
The Activity was 59.3 g.

And the Efficacy [30]?
Its Efficacy is 0%.

And the IC50 [31]?
The IC50 was 2400 nM.

What does the source list for `CN1CC[C@]23c4c5ccc(O)c4O[C@H]2[C@@H](O)C=C[C@H]3[C@H]1C5` [MORPHINE]?
Latency [32]: 22.4 s; Latency [33]: 27.7 s; Latency [34]: 28.6 s
